{"source": "paper PMC13102995", "about": "(Biomedicine & Pharmacotherapy, 2026)", "key": {"[1]": {"test_system": "PLCβ", "format": "cell-based, Human", "conditions": "U73122 2 µM, HEK293, mean ± SEM; for inhibition of ACh-induced intracellular Ca2+ response: 1 h, 1 µM ACh"}, "[2]": {"test_system": "PLCβ", "test": "PIP2 imaging: BK-induced PLCδ-PH-GFP translocation in HEK293T cells", "format": "cell-based, Human", "conditions": "PL2003 100 µM, U73122 2 µM, PL2204 1–100 µM; versus vehicle", "in_short": "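HEK293T transfected with PLCδ-PH-GFP, replated 24 h later on poly-D-lysine and imaged after another 24 h. Pre-incubation 1 h with test compound (1, 10, 100 µM), vehicle or 2 µM U73122. Baseline 30 s in Ca2+-containing solution, pH 7.4, then 250 nM bradykinin for 2 min. Translocation = ΔF/F0; time to maximum timed from onset; IC50 from Hill-equation fit.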"}, "[3]": {"test_system": "PLCγ", "test": "TG-induced store-operated calcium", "format": "cell-based, human", "conditions": "U73122 2 µM, 1 h; 1 µM TG; HaCaT; mean ± SEM, N = 2", "in_short": "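HaCaT on coverslips used 48 h after plating, loaded with 6 µg/mL Fluo-4 AM/0.05% Pluronic plus test compound (100 µM), 0.1% DMSO or 2 µM U73122 for 1 h, then washed ≥20 min. In Ca2+-free solution, 1 µM thapsigargin/0.1 mM EGTA for 3 min, then 2 mM Ca2+ to trigger SOC entry. Cells ≥20 AFU analysed; ΔFSOC/ΔFTG normalised to vehicle.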"}, "[4]": {"test_system": "neonatal rat dorsal root ganglion (DRG) neurons", "format": "cell-based", "conditions": "U73122 5 µM, 1 h; 500 nM capsaicin pulses, 1 µM BK", "in_short": "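DRG neurons from 3–5-day-old Wistar rats, collagenase IA digested (2.5 mg/mL, 1 h), grown 48 h on 60-electrode arrays (poly-L-lysine/laminin) with NGF and cytosine arabinoside. Test compound (100 µM) or 0.1% DMSO pre-incubated 1 h in serum medium without NGF; PLC inhibitor at 5 µM. Three 30-s pulses of 500 nM capsaicin (P1–P3); bradykinin used at 1 µM.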"}, "[5]": {"biological_target": "T1, PLCβ3 (Homo sapiens, UniProt Q01970)", "T1 sequence (Q01970 1-1234)": "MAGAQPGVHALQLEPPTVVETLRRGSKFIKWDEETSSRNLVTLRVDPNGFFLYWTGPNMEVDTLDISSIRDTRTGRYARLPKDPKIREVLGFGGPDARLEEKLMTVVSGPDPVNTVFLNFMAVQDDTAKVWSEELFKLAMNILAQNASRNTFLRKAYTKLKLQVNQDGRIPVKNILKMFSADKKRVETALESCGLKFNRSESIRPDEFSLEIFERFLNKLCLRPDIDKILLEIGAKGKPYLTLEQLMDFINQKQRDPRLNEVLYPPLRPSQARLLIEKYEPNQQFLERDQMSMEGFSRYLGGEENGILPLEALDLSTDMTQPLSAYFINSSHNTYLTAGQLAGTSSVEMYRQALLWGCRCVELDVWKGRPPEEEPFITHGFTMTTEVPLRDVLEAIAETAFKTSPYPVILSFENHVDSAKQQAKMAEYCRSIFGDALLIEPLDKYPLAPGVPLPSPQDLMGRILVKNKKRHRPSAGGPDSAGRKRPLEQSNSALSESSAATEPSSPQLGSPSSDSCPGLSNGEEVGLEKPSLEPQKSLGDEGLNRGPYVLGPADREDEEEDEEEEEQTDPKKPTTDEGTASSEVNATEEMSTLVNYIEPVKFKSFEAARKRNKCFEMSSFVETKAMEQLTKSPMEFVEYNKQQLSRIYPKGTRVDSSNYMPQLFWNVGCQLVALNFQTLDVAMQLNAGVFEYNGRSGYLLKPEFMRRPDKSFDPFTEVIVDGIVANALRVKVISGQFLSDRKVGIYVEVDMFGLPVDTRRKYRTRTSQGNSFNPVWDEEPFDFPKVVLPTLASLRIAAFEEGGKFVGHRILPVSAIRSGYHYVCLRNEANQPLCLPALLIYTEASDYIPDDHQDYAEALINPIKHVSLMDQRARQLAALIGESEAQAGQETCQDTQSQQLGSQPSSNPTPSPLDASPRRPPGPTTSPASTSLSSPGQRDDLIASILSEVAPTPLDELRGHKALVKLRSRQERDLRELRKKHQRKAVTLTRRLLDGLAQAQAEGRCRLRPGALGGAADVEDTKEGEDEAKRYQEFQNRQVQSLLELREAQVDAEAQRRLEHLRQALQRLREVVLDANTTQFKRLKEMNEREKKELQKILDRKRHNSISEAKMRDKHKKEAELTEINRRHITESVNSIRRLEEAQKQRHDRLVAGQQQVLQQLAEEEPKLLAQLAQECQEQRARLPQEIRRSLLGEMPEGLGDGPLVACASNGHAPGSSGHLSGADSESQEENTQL", "test": "Surface plasmon resonance binding to pulled-down PLCβ3", "conditions": "12.5–200 µM, multi-cycle, HBS-EP+ buffer, 25 °C", "in_short": "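Multi-cycle SPR at 25 °C. Peptides at 12.5–200 µM, including a randomized control peptide, in HBS-EP+, injected over active and reference flow cells for 250 s at 5 µL/min, with return to baseline between cycles. Reference-subtracted binding levels were read at the end of injection after baseline subtraction.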"}, "[6]": {"test": "Solubility and aggregation observed on preparation of the peptides", "format": "physicochemical", "conditions": "observation"}}, "note": "Read-outs that look alike come from different tables or passages of the source."}
{"molecule": "COc1ccc2c(c1)CC[C@@H]1[C@@H]2CC[C@]2(C)[C@@H](NCCCCCCN3C(=O)C=CC3=O)CC[C@@H]12", "note": "[Peptide U73122, 1-(6-((17β-3-methoxyestra-1,3,5(10)-trien-17-yl)amino)hexyl)-1H-pyrrole-2,5-dione]", "values": [{"measurement": "inhibition of ACh-induced intracellular Ca2+ response", "setting": "[1]; experiment of Fig. 2B", "result": "40.5 ± 9.4", "unit": "%"}, {"measurement": "inhibition of ACh-induced intracellular Ca2+ response", "setting": "[1]; experiment of Fig. 2C", "result": "65.4 ± 4.3", "unit": "%"}, {"measurement": "inhibition of ACh-induced intracellular Ca2+ response", "setting": "[1]; experiment of Fig. 2D", "result": "51.9 ± 7.5", "unit": "%"}, {"measurement": "percentage of ACh-responsive cells normalized to vehicle", "setting": "[1]; experiment of Fig. 2C", "result": "66.7 ± 9.3", "unit": "%"}, {"measurement": "percentage of ACh-responsive cells normalized to vehicle", "setting": "[1]; experiment of Fig. 2D", "result": "62.0 ± 12.0", "unit": "%"}, {"measurement": "time to reach maximum PLCδ-PH-GFP translocation", "setting": "[2]", "result": "does not modify"}, {"measurement": "SOC activity (ΔFSOC / ΔFTG normalized to vehicle)", "setting": "[3]", "result": "55.4 ± 9.4"}, {"measurement": "inhibition of BK-induced TRPV1 sensitization (P3 - P2)", "setting": "[4]", "result": "did not significantly attenuate"}]}
{"molecule": "Ac-IVSNRYSK-NH2 [randomized PL2204]", "values": [{"measurement": "binding to pulled-down PLCβ3 (SPR)", "setting": "[5]", "result": "strongly reduced binding levels"}]}
{"molecule": "Ac-IYSSNV-NH2 [PL2005]", "values": [{"measurement": "solubility", "setting": "[6]; in different solvents", "result": "solubility problems in different solvents"}, {"measurement": "aqueous solubility", "setting": "[6]; prepared in 0.4% DMSO in extracellular solution", "result": "poor aqueous solubility"}]}
